Article PMC8542566 (Cell chemical biology, 2021)

Legend:
TgPPT1 = test: Inhibition of recombinant TgPPT1, turnover of 4MU-octanoate; assay type: biochemical, Toxoplasma gondii; conditions: recombinant enzyme, 4MU-octanoate substrate; result in words
Procedure, shortened: (§1)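 Purified full-length N-terminal His6 enzyme from E. coli, 50 nM final, with 10 μM test compound in 20 mM HEPES, 150 mM NaCl, 10 mM CHAPS, pH 7.4, at 37°C. 4MU-octanoate hydrolysis followed by fluorescence. Initial rates taken from a linear fit, in triplicate, normalized to DMSO control and expressed as percent inhibition.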

TgASH2 = test: Inhibition of recombinant TgASH2, turnover of 4MU-octanoate; assay type: biochemical, Toxoplasma gondii; conditions: recombinant enzyme, 4MU-octanoate substrate; result in words
Procedure, shortened: as §1

TgASH3 = test: Inhibition of recombinant TgASH3, turnover of 4MU-octanoate; assay type: biochemical, Toxoplasma gondii; conditions: recombinant enzyme, 4MU-octanoate substrate; result in words
Procedure, shortened: as §1

TgASH4 = test: Gel-based competitive FP-TAMRA labeling of recombinant TgASH4; assay type: binding, Toxoplasma gondii; conditions: recombinant enzyme, gel-based FP-TAMRA competition; result in words
Procedure, shortened: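 Full-length N-terminal His6 enzyme, expressed in E. coli BL21-CodonPlus(DE3)-RIL (0.5 mM IPTG, 16 h, 19°C) and purified. 300 ng enzyme pre-incubated with DMSO or test compound (10 μM) for 30 min on ice, then labeled with FP-TAMRA for 30 min at 37°C. Quenched in reducing SDS buffer, resolved by SDS-PAGE, fluorescence-scanned (532 nm laser, 610 nm filter). Residual labeling expressed as percent inhibition versus DMSO.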

[1] = test system: T. gondii tachyzoites in HFFs; test: Rosette formation assay; assay type: cell-based, Toxoplasma gondii; conditions: 10 μM dose, wild-type parasites in HFFs, 24 h
Procedure, shortened: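 Freshly egressed wild-type tachyzoites pre-treated with DMSO or 10 μM test compound were grown 24 h on confluent HFF coverslips (DMEM, 10% serum complex, 37°C, 5% CO2). Cells were PFA-fixed, Triton-permeabilized, BSA-blocked, stained with anti-Toxo-FITC (1:1000, overnight, 4°C), DAPI-mounted and imaged by confocal microscopy.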

Row | SMILES | inhibitory activity against recombinant TgPPT1 (TgPPT1) | inhibition of TgASH2 (TgASH2) | inhibition of TgASH3 (TgASH3) | inhibition of TgASH4 (TgASH4) | rosette formation inside the host cell [1]
1 | O=C(O)c1cccc(NC(=S)Nc2ccc3c(Cl)c(OCCBr)oc(=O)c3c2)c1 [JCP342] | significant inhibitory activity | – | – | – | –
2 | O=c1oc(OCCBr)c(Cl)c2ccc(NC(=S)Nc3ccccc3)cc12 [JCP343] | virtually no activity | potent inhibitors | potent inhibitors | potent inhibitors | –
3 | CCCCCCCCCCC[C@@H](C[C@@H]1OC(=O)[C@H]1CCCCCC)OC(=O)[C@H](CC(C)C)NC=O [Orlistat] | – | – | – | – | disordered rosettes
